Usually IC50 stands for the point on the concentration scale where inhibition reaches its midpoint. Broadly, the inhibition is the drop in the measured response relative to a control, in per cent. A low value points to little suppression.

The test system of assay [1] is Mus musculus. Nature of the assay: Anticonvulsant activity against mouse model of LiCa/pilocarpine-induced status epilepticus assessed as theta at 20 mg/kg, po for 10 days by EEG method relative to control. In kind it is functional. As to conditions: time 10 day. A digest of the protocol:
(§1)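 Male mice (20-30 g), five per group, dosed orally once daily for 10 days. Status epilepticus was then induced with LiCa (3 mEq/kg i.p.), atropine sulfate (1 mg/kg i.p.) 30 min before pilocarpine, and pilocarpine HCl (300 mg/kg i.p.) 2 h after LiCa. Normal controls received oral distilled water. Comparators were untreated SE, phenytoin and lamotrigine. One-way ANOVA with Tukey post-hoc; mean ± SD.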

For assay [2], the system named is Mus musculus. Kind of assay: Anticonvulsant activity against mouse model of LiCa/pilocarpine-induced status epilepticus assessed as alpha at 20 mg/kg, po for 10 days by EEG method relative to control. As to conditions: time 10 day. In kind it is functional. A digest of the protocol:
as §1

For assay [3], the system named is Mus musculus. Nature of the assay: Anticonvulsant activity against mouse model of LiCa/pilocarpine-induced status epilepticus assessed as total power at 20 mg/kg, po for 10 days by EEG method relative to control. The class given is functional. The following applies: time 10 day. The method in brief:
as §1

Assay [4] relates to Mus musculus. Kind of assay: Anticonvulsant activity against mouse model of LiCa/pilocarpine-induced status epilepticus assessed as amplitude at 20 mg/kg, po for 10 days by EEG method relative to control. In kind it is functional. As to conditions: time 10 day. A digest of the protocol: as §1
Assay [5] has as its system Mus musculus. Kind of assay: Anticonvulsant activity against mouse model of LiCa/pilocarpine-induced status epilepticus assessed as GSH level in brain at 20 mg/kg, po for 10 days by calorimetric method relative to control. The class given is functional. As to conditions: time 10 day. The method in brief:
as §1

For assay [6], the system named is Mus musculus. Kind of assay: Anticonvulsant activity against mouse model of LiCa/pilocarpine-induced status epilepticus assessed as spectral edge frequency at 20 mg/kg, po for 10 days by EEG method relative to control. In kind it is functional. As to conditions: time 10 day. The method in brief: as §1
In assay [7] the test system is Mus musculus. Nature of the assay: Anticonvulsant activity against mouse model of LiCa/pilocarpine-induced status epilepticus assessed as MDA level in brain at 20 mg/kg, po for 10 days by calorimetric method relative to control. The class given is functional. The following applies: time 10 day. A digest of the protocol:
as §1

Assay [8] has as its system Mus musculus. Kind of assay: Anticonvulsant activity against mouse model of LiCa/pilocarpine-induced status epilepticus assessed as delta at 20 mg/kg, po for 10 days by EEG method relative to control. As to conditions: time 10 day. The class given is functional. A digest of the protocol: as §1
Assay [9] deals with Mus musculus. Nature of the assay: Anticonvulsant activity against mouse model of LiCa/pilocarpine-induced status epilepticus assessed as Glutamate level in brain at 20 mg/kg, po for 10 days by ELISA relative to control. The following applies: time 10 day. The class given is functional. The method in brief: as §1
In general terms: An ELISA detects its analyte on a solid surface through an enzyme-linked reagent.

The subject of assay [10] is WI-38. Kind of assay: Cytotoxicity against human WI-38 cells assessed as reduction in cell viability after 48 hrs by MTT assay. The class given is cell-based. As to conditions: WI-38, 48 h. The method in brief:
(§2)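 Cells from ATCC grown in DMEM with 10% FBS, insulin and 1% penicillin-streptomycin. Plated at 1.2-1.8 × 10,000 cells/well for 24 h, then exposed to compounds in DMSO vehicle for 48 h. MTT 0.5 mg/ml added for 2 h; absorbance read at 570 nm. Experiments run in triplicate.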
For orientation: Formazan colour is commonly taken as a measure of viable cells.

Assay [11] deals with T1, Receptor tyrosine-protein kinase erbB-2 (Homo sapiens, UniProt P04626). Kind of assay: Inhibition of HER2 (unknown origin) at 10 uM relative to control. The method in brief:
(§3)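 Cell-free immunoassay kit measuring EGFR T790M/HER2 kinase inhibition. Percent inhibition screened at 10 µM. IC50 obtained from four concentrations (0.01-10 µM) by fitting E(%) = Emax/(1+[I]/ID50) to a dose-response curve. Mean of two independent replicates.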

Assay [12] relates to Mus musculus. Kind of assay: Anticonvulsant activity against mouse model of LiCa/pilocarpine-induced status epilepticus assessed as amplitude density at 20 mg/kg, po for 10 days by EEG method relative to control. In kind it is functional. The following applies: time 10 day. A digest of the protocol:
as §1

The subject of assay [13] is Mus musculus. Kind of assay: Anticonvulsant activity against mouse model of LiCa/pilocarpine-induced status epilepticus assessed as GABA level in brain at 20 mg/kg, po for 10 days by ELISA relative to control. In kind it is functional. As to conditions: time 10 day. A digest of the protocol:
as §1

For assay [14], the system named is Mus musculus. Nature of the assay: Anticonvulsant activity against mouse model of LiCa/pilocarpine-induced status epilepticus assessed as power pV2 at 20 mg/kg, po for 10 days by EEG method relative to control. The class given is functional. The following applies: time 10 day. The method in brief: as §1
For assay [15], the system named is Mus musculus. Nature of the assay: Anticonvulsant activity against mouse model of LiCa/pilocarpine-induced status epilepticus assessed as total power density at 20 mg/kg, po for 10 days by EEG method relative to control. In kind it is functional. As to conditions: time 10 day. The method in brief: as §1
Assay [16] has as its target T1, Receptor tyrosine-protein kinase erbB-2. Nature of the assay: Inhibition of HER2 (unknown origin). The method in brief:
as §3

Assay [17] deals with Mus musculus. Nature of the assay: Anticonvulsant activity against mouse model of LiCa/pilocarpine-induced status epilepticus assessed as mean power frequency at 20 mg/kg, po for 10 days by EEG method relative to control. The following applies: time 10 day. The class given is functional. A digest of the protocol:
as §1

The target of assay [18] is Epidermal growth factor receptor (Homo sapiens, UniProt P00533, T790M). Nature of the assay: Inhibition of EGFR T790M mutant (unknown origin).
For assay [19], the system named is MCF7. Kind of assay: Cytotoxicity against human MCF7 cells assessed as reduction in cell viability after 48 hrs by MTT assay. The class given is functional, cell-based. The following applies: MCF7, 48 h. The method in brief:
as §2

T1 sequence (P04626 whole entry): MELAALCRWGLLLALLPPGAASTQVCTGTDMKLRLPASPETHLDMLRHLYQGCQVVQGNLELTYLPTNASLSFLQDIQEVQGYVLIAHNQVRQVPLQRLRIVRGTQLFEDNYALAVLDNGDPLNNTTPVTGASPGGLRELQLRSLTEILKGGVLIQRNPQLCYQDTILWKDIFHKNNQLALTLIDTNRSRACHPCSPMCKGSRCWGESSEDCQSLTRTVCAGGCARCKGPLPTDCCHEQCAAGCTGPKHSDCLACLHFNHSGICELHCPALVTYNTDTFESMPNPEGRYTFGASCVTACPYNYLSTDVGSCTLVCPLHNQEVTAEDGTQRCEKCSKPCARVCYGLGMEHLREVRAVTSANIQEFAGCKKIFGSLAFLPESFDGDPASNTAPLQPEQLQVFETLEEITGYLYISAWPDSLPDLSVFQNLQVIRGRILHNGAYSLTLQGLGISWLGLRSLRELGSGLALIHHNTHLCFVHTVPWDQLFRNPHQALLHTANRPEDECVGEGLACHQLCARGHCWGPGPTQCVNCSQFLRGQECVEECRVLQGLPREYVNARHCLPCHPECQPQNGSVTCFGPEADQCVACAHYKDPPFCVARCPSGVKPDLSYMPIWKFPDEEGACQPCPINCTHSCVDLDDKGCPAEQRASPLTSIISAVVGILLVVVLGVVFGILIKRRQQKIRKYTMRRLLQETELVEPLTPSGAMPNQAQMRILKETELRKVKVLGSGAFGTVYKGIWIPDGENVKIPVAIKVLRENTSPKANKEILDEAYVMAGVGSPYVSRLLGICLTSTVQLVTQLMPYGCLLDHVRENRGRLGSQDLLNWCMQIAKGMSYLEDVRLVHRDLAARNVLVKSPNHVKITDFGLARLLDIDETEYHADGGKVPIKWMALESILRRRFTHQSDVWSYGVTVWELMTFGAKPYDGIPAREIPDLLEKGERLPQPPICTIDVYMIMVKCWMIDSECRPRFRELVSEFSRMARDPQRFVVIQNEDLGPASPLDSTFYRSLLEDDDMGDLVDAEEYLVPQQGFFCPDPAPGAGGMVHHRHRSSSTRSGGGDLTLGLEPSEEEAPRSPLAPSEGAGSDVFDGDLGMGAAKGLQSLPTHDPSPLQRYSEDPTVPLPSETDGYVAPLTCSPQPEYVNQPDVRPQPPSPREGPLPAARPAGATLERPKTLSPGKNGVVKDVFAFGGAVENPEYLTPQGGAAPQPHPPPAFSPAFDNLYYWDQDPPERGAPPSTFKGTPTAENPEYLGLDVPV
Epidermal growth factor receptor, sequence (P00533 25-1210 T790M limits assumed): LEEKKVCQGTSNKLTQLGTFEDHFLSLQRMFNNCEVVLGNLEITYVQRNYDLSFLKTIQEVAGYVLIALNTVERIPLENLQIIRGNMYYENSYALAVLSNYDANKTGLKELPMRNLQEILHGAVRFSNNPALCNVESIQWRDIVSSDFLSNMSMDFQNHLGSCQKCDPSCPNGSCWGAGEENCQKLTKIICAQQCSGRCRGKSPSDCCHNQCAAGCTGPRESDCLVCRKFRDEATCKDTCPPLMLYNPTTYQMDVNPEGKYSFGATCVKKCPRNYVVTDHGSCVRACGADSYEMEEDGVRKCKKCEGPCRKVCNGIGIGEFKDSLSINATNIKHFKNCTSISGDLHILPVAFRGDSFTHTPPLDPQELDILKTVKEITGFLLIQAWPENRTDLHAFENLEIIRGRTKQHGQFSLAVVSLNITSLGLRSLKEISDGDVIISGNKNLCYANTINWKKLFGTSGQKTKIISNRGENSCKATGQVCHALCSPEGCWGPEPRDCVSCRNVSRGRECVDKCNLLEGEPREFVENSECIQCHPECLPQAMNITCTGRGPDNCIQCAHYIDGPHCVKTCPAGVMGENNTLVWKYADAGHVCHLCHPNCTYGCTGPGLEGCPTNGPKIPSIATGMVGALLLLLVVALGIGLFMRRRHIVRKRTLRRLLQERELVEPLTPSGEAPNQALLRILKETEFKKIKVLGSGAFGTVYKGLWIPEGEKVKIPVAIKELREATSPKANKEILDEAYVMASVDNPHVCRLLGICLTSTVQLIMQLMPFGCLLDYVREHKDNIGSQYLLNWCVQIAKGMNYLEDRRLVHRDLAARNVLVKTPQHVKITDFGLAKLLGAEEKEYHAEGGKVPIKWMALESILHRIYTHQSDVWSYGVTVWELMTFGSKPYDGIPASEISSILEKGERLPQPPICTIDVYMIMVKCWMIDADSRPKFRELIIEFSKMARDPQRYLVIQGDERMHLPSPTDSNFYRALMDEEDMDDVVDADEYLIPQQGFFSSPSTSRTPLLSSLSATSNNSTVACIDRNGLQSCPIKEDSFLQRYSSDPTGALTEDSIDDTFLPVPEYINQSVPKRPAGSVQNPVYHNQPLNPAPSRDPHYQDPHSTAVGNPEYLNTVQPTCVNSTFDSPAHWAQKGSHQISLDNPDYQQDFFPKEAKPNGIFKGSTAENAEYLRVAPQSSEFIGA

In the case of `Cc1ccc(C2=N/C(=C\c3ccc(Cl)cc3)C(=O)NN2C(=O)c2nc3c(c(C)nn3-c3ccccc3)c(=O)[nH]2)cc1`, the Activity in assay [1] is reported as 34.92%; in assay [2] it was 13.75%; in assay [3], 15.45%; in [4] it was 66.22%; in assay [5], 113.22%; in [6] it was -20.49%. For the same molecule, the Activity is -50.74% in [7]; 256.83% in assay [8]; -36.07% in assay [9]; 71.73% in assay [12]; 58.15% in [13]; 152.01% in [14]. Further, the Activity is given as 208.36% in assay [15] and -29.47% in [17]. For the same molecule, the IC50 was 26.4 nM in [10] and 11200 nM in [16]. The molecule further showed an inhibition in assay [11] of 54.5%.

Consider `Cc1nn(-c2ccccc2)c2nc(CC(=O)N3NC(=O)/C(=C\c4ccccc4)N=C3c3ccccc3)[nH]c(=O)c12`, for which the Activity in [1] is given as 31.8%; in assay [2], 33.49%; in assay [3], 2.33%; in assay [4], 63.11%; in assay [5], 69.18%; in assay [6], -17.45%. Moreover, the Activity in [7] is given as -56.93%; in assay [8], 264.32%; in assay [9] it was -50.88%; in assay [12], 62.01%; in [13], 52.65%; in assay [14], 136.74%. Moreover, the Activity in assay [15] is reported as 202.38%; in assay [17], -23.98%. Besides, the half-maximal inhibitory concentration (IC50) stood at 47.2 nM in assay [10], 656 nM in assay [18] and 872 nM in assay [16]. The inhibition in assay [11] was 83.6%.

For the molecule `COc1ccc(/C=C2/N=C(c3ccccc3)N(C(=O)Cc3nc4c(c(C)nn4-c4ccccc4)c(=O)[nH]3)NC2=O)cc1`, the Activity in assay [1] was 24.43%; in assay [2], 2.55%; in assay [3], 16.62%; in assay [4], 66.22%; in assay [5] it was 136.46%; in [6] it was -21.87%. Further, the Activity is recorded as -66.91% in [7]; 266.63% in assay [8]; -75.98% in assay [9]; 47.72% in [12]; 104.31% in [13]; 167.62% in assay [14]. The Activity in assay [15] is 215.63%; in assay [17], -39.36%. In assay [10], the IC50 came to 17.2 nM.

As to `Cc1nn(-c2ccccc2)c2nc(C(=O)N3NC(=O)/C(=C/c4ccc(Cl)cc4)N=C3c3ccccc3)[nH]c(=O)c12`, the Activity in [1] is reported as 34.07%; in assay [2], 18.91%; in assay [3], 19.53%; in [4], 76%; in assay [5] it was 174.47%; in assay [6], -17.28%. The Activity is -53.49% in [7]; 270.93% in [8]; -50.65% in assay [9]; 77.2% in [12]; 74.77% in assay [13]; 134.23% in assay [14]. In addition, the Activity in assay [15] is on record as 202.67%; in [17] it was -27.57%. Moreover, the IC50 in assay [10] was found to be 31.8 nM; in assay [19] it was 44.3 nM.

For the molecule `Cc1ccc(C2=N/C(=C/c3ccccc3)C(=O)NN2C(=O)Cc2nc3c(c(C)nn3-c3ccccc3)c(=O)[nH]2)cc1`, the Activity in assay [1] is listed as 11.83%; in [2] it was -5.99%; in assay [3], 23.32%; in [4], 90.67%; in assay [5], 188.85%; in [6] it was -29%. Moreover, the Activity in assay [7] is given as -69.74%; in assay [8] it was 366.41%; in [9] it was -82.89%; in assay [12], 110.33%; in [13] it was 91.22%; in assay [14] it was 243.46%. For the same molecule, the results for the Activity in [15] and in [17] were 302.31% and -46.23%, respectively. Moreover, the IC50 in assay [10] was 85.6 nM.

As to `COc1ccc(/C=C2\N=C(c3ccccc3)N(C(=O)c3nc4c(c(C)nn4-c4ccccc4)c(=O)[nH]3)NC2=O)cc1`, the Activity in assay [1] is 29.32%; in [2], -5.51%; in assay [3], 30.61%; in assay [4], 99.56%; in [5], 141.33%; in assay [6], -25.28%. In addition, the Activity in [7] is listed as -54.04%; in [8], 368.94%; in assay [9] it was -76.21%; in assay [12], 88.15%; in [13], 68.66%; in assay [14] it was 230.03%. For the same molecule, the values for the Activity in assay [15] and in assay [17] were 265.27% and -48.49%, respectively. Besides, the IC50 in assay [10] turned out to be 97.7 nM.

For the molecule `Cc1ccc(C2=N/C(=C\c3ccccc3)C(=O)NN2C(=O)c2nc3c(c(C)nn3-c3ccccc3)c(=O)[nH]2)cc1`, the Activity in assay [1] is reported as 32.01%; in [2], 9.13%; in assay [3], 15.45%; in [4], 62.22%; in assay [5], 173.91%; in assay [6], -22.26%. For the same molecule, the Activity in [7] was -66.18%; in assay [8], 241.85%; in assay [9], -72.91%; in assay [12], 36.17%; in assay [13], 59.73%; in assay [14], 143.79%. The results for the Activity in [15] and in [17] were 210.16% and -37.93%, respectively. The IC50 in assay [10] is 24.5 nM.

With `Cc1nn(-c2ccccc2)c2nc(C(=O)N3NC(=O)/C(=C/c4ccccc4)N=C3c3ccc(Cl)cc3)[nH]c(=O)c12`, the Activity is recorded as 16.08% in assay [1]; 27.21% in assay [2]; 10.2% in assay [3]; 54.67% in [4]; 80.37% in [5]; -13.59% in assay [6]. The Activity in [7] was -55.28%; in assay [8], 254.07%; in assay [9], -39.91%; in [12], 76.29%; in [13], 89.37%; in [14] it was 133.56%. In addition, the Activity in assay [15] is 200.5%; in assay [17] it was -22.83%. Moreover, the IC50 in assay [10] stood at 55 nM.

The record behind these values is ChEMBL document CHEMBL4732181, “Pyrazolo[3,4-d]pyrimidine-based dual EGFR T790M/HER2 inhibitors: Design, synthesis, structure-activity relationship and biological activity as potential antitumor and anticonvulsant agents” (Eur J Med Chem, 2021).
